Source: ChEMBL document CHEMBL3576783, “Synthesis and evaluation of 1,2,4-triazolo[1,5-a]pyrimidines as antibacterial agents against Enterococcus faecium” (J Med Chem, 2015)
Converted amounts (≈) assume the structure as drawn. The source made the active and inactive calls. The calls are words filed in the database; no cut-off is given here.

Experiments:
Staphylococcus aureus [1] = assay: Antibacterial activity against Staphylococcus aureus ATCC 29213 assessed as bacterial growth inhibition after 16-20 hrs by broth microdilution method; format: functional, organism-based
How it was run: (§1)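 CLSI broth microdilution in cation-adjusted Mueller Hinton II broth, run in triplicate. Cultures grown to OD600 about 0.60-0.80, diluted 100-fold, final inoculum 5×10^5 CFU/mL. Compounds diluted from 5 mg/mL DMSO stocks; final 2% (v/v) DMSO plus 0.25% (v/v) glacial acetic acid. Plates incubated at 35 °C for 16-20 h before reading the MIC.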

Klebsiella pneumoniae = assay: Antibacterial activity against Klebsiella pneumoniae ATCC 700603 assessed as bacterial growth inhibition after 16-20 hrs by broth microdilution method; format: functional, organism-based; how it was run: as §1
Acinetobacter baumannii = assay: Antibacterial activity against Acinetobacter baumannii ATCC 17961 assessed as bacterial growth inhibition after 16-20 hrs by broth microdilution method; format: functional, organism-based; how it was run: as §1
Pseudomonas aeruginosa = assay: Antibacterial activity against Pseudomonas aeruginosa ATCC 27853 assessed as bacterial growth inhibition after 16-20 hrs by broth microdilution method; format: functional, organism-based; how it was run: as §1
Enterobacter sp. = assay: Antibacterial activity against Enterobacter sp. assessed as bacterial growth inhibition after 16-20 hrs by broth microdilution method; format: functional, organism-based; how it was run: as §1
Enterococcus faecium [2] = assay: Antibacterial activity against copper, erythromycin, teracycline-resistant and vancomycin and teicoplanin-sensitive Enterococcus faecium ATCC BAA2127 assessed as bacterial growth inhibition after 16-20 hrs by broth microdilution method; format: functional
How it was run: (§2)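 CLSI broth microdilution in cation-adjusted Mueller Hinton II broth, triplicate. Cultures grown to OD600 about 0.60-0.80, diluted 100-fold; final inoculum 5×10^5 CFU/mL. Compounds from 5 mg/mL DMSO stock diluted in medium, final 2% (v/v) DMSO plus 0.25% (v/v) glacial acetic acid. Incubated 35 °C, 16-20 h, then MIC read.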

Enterococcus faecium [3] = assay: Antibacterial activity against vancomycin-susceptible Enterococcus faecium 119-39A assessed as bacterial growth inhibition after 16-20 hrs by broth microdilution method; format: functional; how it was run: as §2
Enterococcus faecium [4] = assay: Antibacterial activity against Enterococcus faecium C9 assessed as bacterial growth inhibition after 16-20 hrs by broth microdilution method; format: functional; how it was run: as §2
Enterococcus faecium [5] = assay: Antibacterial activity against Enterococcus faecium C38 assessed as bacterial growth inhibition after 16-20 hrs by broth microdilution method; format: functional; how it was run: as §2
Enterococcus faecium [6] = assay: Antibacterial activity against Enterococcus faecium C68 assessed as bacterial growth inhibition after 16-20 hrs by broth microdilution method; format: functional; how it was run: as §2
Liver = assay: Half life in human liver S9 at 10 uM after 60 mins by UPLC analysis; format: ADME, subcellular, Liver S9 fraction; settings: s9, 1 h
How it was run: (§3)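 Pooled human liver S9 (1 mg/mL) with 1 mM NADPH and 10 μM compound in sodium phosphate buffer (0.20 M phosphate, 0.15 M NaCl, pH 7.4), 37 °C for 60 min. Six time points quenched in acetonitrile with internal standard, analysed by UPLC-MRM. Half-life taken from first-order rate constant; CLint scaled with 45 mg protein/g liver and 20 g liver/kg. Run in duplicate.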

[7] = Apparent intrinsic clearance in human liver S9 at 10 uM after 60 mins by UPLC analysis; format: ADME, subcellular, Liver S9 fraction; settings: read-out: CLH(app); how it was run: as §3
Plasma = assay: Plasma protein binding in human at 10 uM by rapid equilibrium dialysis method; format: ADME, cell-free
How it was run: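 Human plasma centrifuged to clear particulates, spiked with compound to final 10 μM in 0.1% DMSO. Dialysed against 0.1 M sodium phosphate buffer, pH 7.4, at 37 °C overnight with shaking in a rapid equilibrium dialysis device. Buffer and plasma sides extracted with acetonitrile containing internal standard and analysed by UPLC-MRM. Binding calculated as (Cp−Cf)/Cp×100.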

[8] = Induction of hemolysis in RBC (unknown origin) at 64 ug/ml; settings: erythrocytes
Staphylococcus aureus [9] = assay: Inhibition of Staphylococcus aureus PBP2a up to 100 ug/ml by BIOCILLIN FL based fluorescence analysis
How it was run: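 Recombinant purified PBP2a (final 2 μM) preincubated with inhibitor in 25 mM Hepes, 1 M NaCl, pH 7.0, 37 °C, 10 min. BOCILLIN FL (final 20 μM) then added for 10 min at 37 °C. Samples boiled in SDS buffer and run on 12% SDS-PAGE. Fluorescent bands scanned and quantified against a no-inhibitor control.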

BL21-DE3 = assay: Inhibition of Enterococcus faecium D63r PBP5fm expressed in Escherichia coli BL21 (DE3) cells up to 100 ug/ml after 10 to 20 mins by BIOCILLIN FL-based fluorescence assay
How it was run: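 Recombinant PBP5fm lacking the signal peptide, expressed in E. coli BL21(DE3) and purified by anion-exchange then chelating chromatography. Enzyme (40 μM) preincubated with inhibitor in 25 mM Hepes, 1 M NaCl, pH 7.0 at 37 °C for 20 min. BOCILLIN FL (30 μM) then added for a further 20 min. Bands resolved on 12% SDS-PAGE and fluorescence quantified against a no-inhibitor control.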

Enterococcus faecium [10] = assay: microbe, parasite or virus in culture; settings: NCTC 7171
Enterococcus faecium [11] = assay: Antibacterial activity against vancomycin and teicoplanin-resistant Enterococcus faecium ATCC 700221 isolated from human faeces assessed as bacterial growth inhibition after 16-20 hrs by broth microdilution method; format: functional; settings: ATCC 700221, Feces
How it was run: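 Broth microdilution in cation-adjusted Mueller Hinton II broth, run to CLSI method, triplicate. Cells grown to OD600 ~0.60-0.80, diluted 100-fold; final inoculum 5×10^5 CFU/mL. Compounds from 5 mg/mL DMSO stocks diluted in medium, final 2% (v/v) DMSO plus 0.25% (v/v) glacial acetic acid. Incubated 35 °C for 16-20 h, then MIC read.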

Enterococcus faecium [12] = assay: Inhibition of peptidoglycan synthesis in Enterococcus faecium NCTC 7171 assessed as decrease in D-[2,3-3H]-alanine incorporation at 8 ug/ml after 120 mins by liquid scintillation counting analysis; format: functional, organism-based
How it was run: (§4)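 E. faecium NCTC 7171 grown in brain-heart infusion at 37 °C to early-log phase. Tritiated precursor (1 uCi/mL) added and incubated 5 min; compound then added at 8 μg/mL with DMSO negative control, followed by 2 h growth. Samples taken every 20 min, precipitated in 20% ice-cold TCA, filtered, washed with TCA and ethanol, and scintillation-counted in duplicate. Value reported at 120 min.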

Enterococcus faecium [13] = assay: Inhibition of DNA replication in Enterococcus faecium NCTC 7171 assessed as decrease in [methyl-3H]-thymidine incorporation into DNA at 8 ug/ml after 120 mins by liquid scintillation counting analysis; format: functional, organism-based; how it was run: as §4
Enterococcus faecium [14] = assay: Inhibition of transcription in Enterococcus faecium NCTC 7171 assessed as decrease in [5,6-3H]-uridine incorporation into RNA at 8 ug/ml after 120 mins by liquid scintillation counting analysis; format: functional, organism-based; how it was run: as §4
Enterococcus faecium [15] = assay: Inhibition of translation in Enterococcus faecium NCTC 7171 assessed as decrease in L-[4,5-3H]-leucine incorporation into protein at 8 ug/ml after 120 mins by liquid scintillation counting analysis; format: functional, organism-based; how it was run: as §4
Escherichia coli = assay: Effect on beta-galactosidase reporter gene translation in Escherichia coli S30 extract by transcription/translation assay; format: functional

SMILES | MIC (Enterococcus faecium [2]) | MIC (Enterococcus faecium [3]) | MIC (Enterococcus faecium [5]) | t1/2 (Liver) | CLint scaled at 10 µM [7] | Activity [8] | MBC (Enterococcus faecium [10]) | MIC (Enterococcus faecium [10]) | MIC (Enterococcus faecium [11]) | also measured
CC1=C(C(N)=O)C(c2ccc(C(C)C)cc2)n2nc(SCc3ccccc3)nc2N1 (centres undefined) | 4 µg/mL (≈ 9.53 µM) | 4 µg/mL (≈ 9.53 µM) | 16 µg/mL (≈ 38.1 µM) | 0.933 h | 11.1 mL/min/kg | 22% | 32 µg/mL (≈ 76.3 µM) | 8 µg/mL (≈ 19.1 µM) | – | inhibition (Staphylococcus aureus [1]): inactive; inhibition (Klebsiella pneumoniae): inactive; inhibition (Acinetobacter baumannii): inactive; inhibition (Pseudomonas aeruginosa): inactive; inhibition (Enterobacter sp.): inactive; MIC (Enterococcus faecium [4]): 16 µg/mL (≈ 38.1 µM); MIC (Enterococcus faecium [6]): 16 µg/mL (≈ 38.1 µM); PPB (Plasma): 98.7%; inhibition (Staphylococcus aureus [9]): inactive; inhibition (BL21-DE3): inactive
CN[C@H](CC(C)C)C(=O)N[C@H]1C(=O)N[C@@H](CC(N)=O)C(=O)N[C@H]2C(=O)N[C@H]3C(=O)N[C@H](C(=O)N[C@H](C(=O)O)c4cc(O)cc(O)c4-c4cc3ccc4O)[C@H](O)c3ccc(c(Cl)c3)Oc3cc2cc(c3O[C@@H]2O[C@H](CO)[C@@H](O)[C@H](O)[C@H]2O[C@H]2C[C@](C)(N)[C@H](O)[C@H](C)O2)Oc2ccc(cc2Cl)[C@H]1O [VANCOMYCIN] | – | – | 64 µg/mL (≈ 44.2 µM) | – | – | – | – | – | 16 µg/mL (≈ 11 µM) | MIC (Enterococcus faecium [6]): 64 µg/mL (≈ 44.2 µM)
CC1=C(C(N)=O)C(c2ccc(N(C)C)cc2)n2nc(SCc3ccc([N+](=O)[O-])cc3)nc2N1 (centres undefined) | 32 µg/mL (≈ 68.7 µM) | 16 µg/mL (≈ 34.4 µM) | – | > 1 h | < 10.4 mL/min/kg | 23% | 16 µg/mL (≈ 34.4 µM) | 4 µg/mL (≈ 8.59 µM) | 8 µg/mL (≈ 17.2 µM) | –
CC1=C(C(N)=O)C(c2ccc(N(C)C)cc2)n2nc(SCc3ccccc3)nc2N1 (centres undefined) | 4 µg/mL (≈ 9.51 µM) | 4 µg/mL (≈ 9.51 µM) | 16 µg/mL (≈ 38 µM) | > 1 h | < 10.4 mL/min/kg | 2% | 32 µg/mL (≈ 76.1 µM) | 4 µg/mL (≈ 9.51 µM) | 4 µg/mL (≈ 9.51 µM) | PPB (Plasma): 97.6%; inhibition (Enterococcus faecium [12]): Active; inhibition (Enterococcus faecium [13]): inactive; inhibition (Enterococcus faecium [14]): inactive; inhibition (Enterococcus faecium [15]): inactive; Activity (Escherichia coli): inactive
CC1=C(C(N)=O)C(c2ccc(OC(C)C)cc2)n2nc(SCc3ccccc3)nc2N1 (centres undefined) | 16 µg/mL (≈ 36.7 µM) | – | 32 µg/mL (≈ 73.5 µM) | 0.95 h | 10.9 mL/min/kg | < 1% | – | 4 µg/mL (≈ 9.18 µM) | 8 µg/mL (≈ 18.4 µM) | –
CC1=C(C(N)=O)C(c2ccc(N(C)C)cc2)n2nc(SCc3ccc(C#N)cc3)nc2N1 (centres undefined) | – | 8 µg/mL (≈ 18 µM) | 16 µg/mL (≈ 35.9 µM) | > 1 h | < 10.4 mL/min/kg | 1% | 16 µg/mL (≈ 35.9 µM) | – | 8 µg/mL (≈ 18 µM) | MIC (Enterococcus faecium [4]): 4 µg/mL (≈ 8.98 µM); MIC (Enterococcus faecium [6]): 4 µg/mL (≈ 8.98 µM); PPB (Plasma): 96.8%; inhibition (Staphylococcus aureus [9]): inactive; inhibition (BL21-DE3): inactive
CCSc1ccc(C2C(C(N)=O)=C(C)Nc3nc(SCc4ccccc4)nn32)cc1 (centres undefined) | 16 µg/mL (≈ 36.6 µM) | 8 µg/mL (≈ 18.3 µM) | – | > 1 h | < 10.4 mL/min/kg | 46% | – | 4 µg/mL (≈ 9.14 µM) | – | –
CC1=C(C(N)=O)C(c2ccc(C(F)(F)F)cc2)n2nc(SCc3ccccc3)nc2N1 (centres undefined) | – | – | – | – | – | – | – | 8 µg/mL (≈ 18 µM) | – | –
CC1=C(C(N)=O)C(c2ccco2)n2nc(SCc3ccccc3)nc2N1 (centres undefined) | – | – | – | – | – | – | – | > 128 µg/mL | – | –
CC1=C(C(N)=O)C(c2ccc(C(=O)O)cc2)n2nc(SCc3ccccc3)nc2N1 (centres undefined) | – | – | – | – | – | – | – | > 128 µg/mL | – | –
CC1=C(C(N)=O)C(c2ccc(CC(C)C)cc2)n2nc(SCc3ccccc3)nc2N1 (centres undefined) | – | – | – | – | – | – | – | 8 µg/mL (≈ 18.5 µM) | – | –
CC1=C(C(N)=O)C(c2ccc(SC(F)(F)F)cc2)n2nc(SCc3ccccc3)nc2N1 (centres undefined) | – | – | – | – | – | – | – | > 128 µg/mL | – | –
